In ChEMBL document CHEMBL4251758, “Small Molecule Inhibition of MicroRNA miR-21 Rescues Chemosensitivity of Renal-Cell Carcinoma to Topotecan” (J Med Chem, 2018):
Activity calls are given as the source filed them. The rule behind the calls is not given here.

How the values were obtained:
[1] = molecular target: Luciferin 4-monooxygenase (Photinus pyralis) (UniProt P08659); experiment: Inhibition of firefly luciferase activity up to 50 uM
HeLa [2] = experiment: Inhibition of miR-182 RNA (unknown origin) transfected in human HeLa cells at 10 uM after 48 hrs by Bright-Glo luciferase reporter gene assay; format: cell-based
HeLa [3] = experiment: Effect on mature miR-21 expression levels in human HeLa cells at 10 uM after 48 hrs by qRT-PCR analysis; format: functional, cell-based
Method in brief: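 HeLa cells, 150,000 per well, grown overnight and exposed to 10 μM compound or DMSO (1% final) for 48 h at 37 °C. RNA was isolated and 100 ng reverse-transcribed with miR-21 or RNU19 TaqMan RT primers. TaqMan qPCR run for 40 cycles. Triplicate Ct values converted to levels relative to DMSO by the 2−ΔΔCt method.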

A498 [4] = experiment: Decrease in mature miR-21 expression levels in human A498 cells at 10 uM after 48 hrs by qRT-PCR analysis; format: functional, cell-based
A549 = experiment: Decrease in mature miR-21 expression levels in human A549 cells at 10 uM after 48 hrs by qRT-PCR analysis; format: functional, cell-based
MIA PaCa-2 = experiment: Cytotoxicity against human MIAPaCa2 cells after 72 hrs by XTT assay; format: functional, cell-based; conditions: MIA PaCa-2, 72 h
Method in brief: (§1)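 Cells seeded at 500 per well, incubated overnight, then exposed to increasing compound concentrations (0.1% DMSO final, DMSO control) in triplicate for 72 h. Activated XTT added; absorbance read at 450 nm with 630 nm background at start and after 4 h at 37 °C, 5% CO2. Change normalized to DMSO as % viability; IC50 from variable-slope sigmoidal fit; three independent measurements.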

A498 [5] = experiment: Cytotoxicity against human A498 cells after 72 hrs by XTT assay; format: functional, cell-based; conditions: A498, 72 h; method in brief: as §1
microRNA 21 [6] = experiment: Inhibition of miR-21 RNA in human A498 cells assessed as potentiation of topotecan-induced cytotoxicity after 72 hrs by XTT assay; format: cell-based
Method in brief: (§2)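 The chemotherapeutic agent (topotecan) was titrated while the miR-21 inhibitor was held at a fixed concentration, 0.1% DMSO final, in triplicate. Cells were seeded at 500 per well and treated after overnight attachment. After 72 h, XTT was read at 450 nm (630 nm background) at start and after 4 h. Signal normalized to DMSO; IC50 from variable-slope sigmoidal fit.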

A498 [7] = experiment: Inhibition of colony formation of human A498 cells up to 10 uM after 2 weeks by crystal violet staining-based microscopic analysis; format: functional, cell-based
Method in brief: (§3)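 A498 cells, 10,000 per well, seeded in 0.45% low-melt agarose in DMEM over a 0.7% agarose base layer, containing increasing compound concentrations or DMSO (0.1% final), in triplicate. For combinations, the inhibitor was held at 10 μM. After 2 weeks, colonies were stained with 0.1% crystal violet and imaged by z-stack microscopy. Colony counts were normalized to DMSO; IC50 from sigmoidal fit.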

microRNA 21 [8] = experiment: Inhibition of miR-21 RNA in human A498 cells assessed as potentiation of topotecan-induced inhibition of colony formation by measuring topotecan IC50 at 10 uM after 2 weeks by crystal violet staining-based microscopic analysis (reference value: 2 uM); format: cell-based; method in brief: as §3
microRNA 21 [9] = experiment: Inhibition of miR-21 RNA in human A498 cells assessed as potentiation of topotecan-induced apoptosis by measuring increase in caspase-3/7 activity at 10 uM after 24 hrs by Caspase-Glo 3/7 assay relative to control; format: cell-based; set-up: scale not given: the % may be the effect or the level left
Method in brief: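 A498 cells, 10,000 per well, treated after overnight attachment for 24 h with DMSO (0.1%), 400 nM topotecan, 10 μM inhibitor, or topotecan plus inhibitor at those levels. Caspase-3/7 activity read by Caspase-Glo 3/7 luminescence and normalized to DMSO. At least three independent experiments; unpaired t test.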

microRNA 21 [10] = experiment: Inhibition of miR-21 RNA in human A498 cells assessed as potentiation of topotecan-induced cytotoxicity by measuring topotecan IC50 at 10 uM after 72 hrs by XTT assay (reference value: 1 uM); format: cell-based; method in brief: as §2
NIH3T3 = experiment: Potentiation of topotecan-induced cytotoxicity in mouse NIH/3T3 cells at 1 to 10 uM after 72 hrs by XTT assay; format: cell-based; conditions: nih3t3, 72 h; method in brief: as §2

Chain of Luciferin 4-monooxygenase (Photinus pyralis) (P08659 whole entry): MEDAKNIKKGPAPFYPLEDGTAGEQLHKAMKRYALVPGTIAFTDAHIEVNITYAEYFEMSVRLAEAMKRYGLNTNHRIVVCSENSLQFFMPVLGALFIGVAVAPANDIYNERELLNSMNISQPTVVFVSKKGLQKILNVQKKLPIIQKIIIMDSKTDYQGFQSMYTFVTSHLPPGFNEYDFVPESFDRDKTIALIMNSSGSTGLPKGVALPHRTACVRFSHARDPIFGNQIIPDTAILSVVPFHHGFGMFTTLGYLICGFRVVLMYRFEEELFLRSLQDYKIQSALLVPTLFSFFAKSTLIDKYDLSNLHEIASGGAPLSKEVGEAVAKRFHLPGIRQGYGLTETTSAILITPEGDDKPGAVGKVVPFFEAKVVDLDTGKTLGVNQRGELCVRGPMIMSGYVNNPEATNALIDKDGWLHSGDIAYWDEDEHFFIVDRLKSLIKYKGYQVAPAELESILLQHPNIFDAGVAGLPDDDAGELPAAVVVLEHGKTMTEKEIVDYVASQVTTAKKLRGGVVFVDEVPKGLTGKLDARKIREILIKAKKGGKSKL

C#CCOc1ccc(-c2noc(-c3nnn(-c4cccc(/C(C)=N/O)c4)c3N)n2)cc1
inhibition [1]: inactive
inhibition (HeLa [2]): inactive
Activity (HeLa [3]): inactive
Activity (A498 [4]): inactive
Activity (A549): inactive
IC50 (MIA PaCa-2): 6700 nM
IC50 (A498 [5]): > 100000 nM
inhibition (microRNA 21 [6]): Dose-dependent effect
inhibition (A498 [7]): inactive
IC50 (microRNA 21 [8]): 74 nM
Activity (microRNA 21 [9]): 512%
IC50 (microRNA 21 [10]): 90 nM
Activity (NIH3T3): Non-Toxic
